Bioassay records (PubChem BioAssay)
PostGolgi ctrl: growth inhibition of yeast control strain, primary screen, counter-screen for post-Golgi transport modulator project; efflux-deficient yeast background strain, growth absorbance A615, 16 h; inhibition, % at 10 µM; 98,000 compounds, 5% hits; AID 738, 2007
Ecoli WT expand: growth inhibitors of wild-type E. coli, primary screen, strain BW25113, expanded library, OD600. OD600 absorbance. growth inhibition, % at 100 µM. 98,000 compounds, 0.15% hits. AID 710, 2007;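 active = growth inhibition above about 50% at one test dose, limit read from the data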;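 also: growth measured after 20 h incubation at 37 °C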
tolC growth inh: growth inhibitors of E. coli tolC mutant, primary screen, strain BW25113 ΔtolC::kan, 384-well. growth inhibition, % at 10 µM (by protocol). 65,000 compounds, 2.2% hits. OD615. AID 573, 2007;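 active = growth inhibition at or above a cutoff equal to the mean over every tested compound plus 3 SD, cut at about 60% in these data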;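 also: growth measured after 20 h incubation at 37 °C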
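Test system: tolC-deleted E. coli BW25113 | Medium: LB with kanamycin 50 µg/mL | Compound dosing: Single concentration, 10 µM final per compound | Schedule: 37 °C, 20 h exposure | Measured by: OD at 615 nm | Evaluation: Percent growth inhibition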
PostGolgi yeast: phenotypic screen on post-Golgi transport, primary screen | post-Golgi transport phenotypic cell assay | inhibition, % at 10 µM | 98,000 compounds, 0.9% hits;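 also: yeast cells grown in 1536-well plates; yeast grown about 18 h at 30C before absorbance read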
Cav32 inh: Cav3.2 calcium influx blockers – cell-based, Fluo-4 calcium fluorescence, FDSS, MLSMR library, primary screen; AID 449739, 2010; B-score at 10 µM; Cav3.2-expressing cells; active compounds read low; 100,000 compounds, 4% hits;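 active = single-dose well whose peak fluorescence ratio is a statistical outlier from its plate by either plate-standardised score or position-corrected B-score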
Numbers stand for hits; – = inactive; · = no result given. Most compounds without a hit are left out; they make up all but 8.4% or so of the library. Rule as the data show it, unless noted: active = inhibition above about 30%; inactive = the rest.

SMILES	PostGolgi ctrl	Ecoli WT expand	tolC growth inh	PostGolgi yeast	Cav32 inh
COc1ccc(Br)cc1/C=N/NC(=O)c1nc(-c2ccccc2)n2c1CCCCC2	36	–	·	–	–
COc1ccc(S(=O)(=O)N2CCN(C(=O)COc3ccc4c(C)cc(=O)oc4c3)CC2)cc1	30.4	–	–	–	–
COc1ccc(OC)c(S(=O)(=O)N2CCC(C(=O)Nc3ccc(C)c(C)c3)CC2)c1	–	–	–	–	-7.2
Cc1ccc(-c2noc(CCC(=O)Nc3cccc(C#N)c3)n2)cc1	–	–	–	–	-4.2
Cc1ccc2nc(NC3=NCN(Cc4ccc5c(c4)OCO5)CN3)nc(C)c2c1	·	·	–	·	·
CCCC(=O)Nc1nnc(COC)s1	–	–	–	–	–
CC(C)c1ccc(-c2nc(N3CCOCC3)[nH]c(=O)c2C#N)cc1	–	–	–	–	–
O=C(OCn1ncc(Cl)c(Cl)c1=O)c1ccccc1Cl	–	–	·	79	–
COc1ccc(-c2n[nH]c3c2C(c2ccc(OC)c(OC)c2)N(c2ccccc2)C3=O)cc1 (stereo not drawn)	–	–	·	–	-5.6
COC(=O)c1[nH]c2ccc(Br)cc2c1NC(=O)CN1CCCc2ccccc21	69	–	·	–	–
CC(=O)c1n[nH]nc1Nc1nc(C)cc(C)n1	·	·	–	·	–
Cc1ccc(C2N(C)c3ccccc3-c3nc4ccccc4n32)o1 (stereo not drawn)	–	–	·	–	-5.4
CCOC(=O)CSc1nc(N)c(C#N)c(CC(C)C)c1C#N	40	–	–	–	–
Cn1cccc1Cc1nnc(SCC(=O)Nc2ccccc2F)n1CCc1ccccc1	–	–	–	–	–
CCOC(=O)N1CCN(C(=O)Cn2nc(-c3ccc(Cl)cc3)ccc2=O)CC1	–	–	–	–	·
CC(O)c1n(C)c(Cl)c[n+]1C (stereo not drawn)	–	–	–	–	·
CCC(CC)NC(=O)Cc1ccccc1OC	–	–	·	–	–
C=C(C)CSc1nncn1/N=C/c1ccc(OC)cc1	–	–	–	–	-6.04
Cc1cc(C(=O)Cn2nnc3ccccc3c2=O)c(C)n1Cc1cccs1	–	–	–	–	-3.5
Cc1ccc(OCC(=O)N2CCN(c3nnc(-c4ccc(C)cc4)c4ccccc34)CC2)cc1	71	–	·	–	-7.4
Cc1ccc(NC(=O)CSc2nnc(-c3cnccn3)n2-c2ccccc2)cc1	–	–	·	–	–
Oc1ccc(Br)cc1-c1cc(-c2ccccc2)n[nH]1	·	·	·	·	–
O=C(Nc1ccn(Cc2ccccc2F)n1)c1ccc(COc2ccc(Br)cc2)cc1	–	–	·	–	-4.6
COc1ccccc1-c1nc(-c2cccc(C)c2)no1	–	–	–	–	–
Cc1ccc(NC(=O)C(=O)c2c(-c3ccccc3)cc3ccccn23)cc1S(=O)(=O)N1CCOCC1	–	–	·	–	–
SMILES	PostGolgi ctrl	Ecoli WT expand	tolC growth inh	PostGolgi yeast	Cav32 inh
Oc1ccccc1C1Nc2cccc3cccc(c23)N1	–	–	–	–	–
CCCC(=O)Nc1nc2ccc(OCC)cc2s1	–	–	–	–	–
CCC1S/C(=C(\C#N)C(=O)NCc2ccco2)N(c2ccc(Br)cc2)C1=O (stereo not drawn)	–	–	–	–	-5.4
Cc1ccccc1N(C(=O)Cn1nnc(-c2cccs2)n1)C(C(=O)NCCC(C)C)c1ccco1 (stereo not drawn)	–	–	·	–	-3.5
Cn1cccc1Cc1nnc(SCC(=O)Nc2ccc(Cl)cc2)n1-c1ccc(F)cc1	–	–	71	–	-9.8
COc1ccc(CCC(=O)Nc2cc(Cl)ccc2OC)cc1	–	–	·	–	–
Cc1ccc(O)c(-c2cc(-c3ccccc3F)[nH]n2)c1	67	–	·	–	–
CC(NC(=O)c1ccc(Cl)cc1)C(=O)NC1=NCCS1 (stereo not drawn)	–	–	–	–	–
O=C(NC1CCN(Cc2ccccc2)CC1)C1COc2ccccc2O1 (stereo not drawn)	–	–	–	70	–
COc1cc(C(=O)Nc2ccc(S(=O)(=O)N3CCc4ccccc43)cc2)cc(OC)c1OC	–	–	·	–	-5.3
c1ccc(N(c2ccccc2)c2nc(-n3ccnc3)nc(-n3ccnc3)n2)cc1	104	–	–	100	–
N#Cc1ccsc1NC(=O)COc1ccc(-c2nnco2)cc1	·	·	–	·	–
O=C(c1cn(-c2ccccc2)nc1-c1cccs1)N1CCN(c2ccccn2)CC1	54	–	–	–	-6.2
COc1cccc2c(=O)c(C/C=C(/C)Cl)c(C)[nH]c12	–	–	–	–	–
